Results as given in ChEMBL document CHEMBL5260794, “Synthesis and biological evaluation of a new class of benzothiazines as neuroprotective agents” (Eur J Med Chem, 2017).
Active and inactive are the calls of the source. The calls are words filed in the database; no cut-off is given here.

Tests used:
[1] = system: SH-SY5Y; test: Neuroprotective activity against glutamate-induced toxicity in human SH-SY5Y cells assessed as reduction in ROS production at 10 uM measured after 24 hrs by DCFH-DA staining based assay relative to control; assay type: functional; set-up: scale not given: the % may be the effect or the level left
Outline: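 SH-SY5Y cells loaded with DCFH-DA (5 μM, 30 min) and washed before treatment. Pretreated 1 h with compound (0.1-10 μM), then glutamate 50 mM. Fluorescence (ex 485/em 535 nm) read at 1 h or 24 h and expressed as % inhibition of glutamate-induced ROS. 4 independent experiments.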

[2] = system: SH-SY5Y; test: Neuroprotective activity against glutamate-induced toxicity in human SH-SY5Y cells assessed as reduction in sub G0/G1 phase cells at 10 uM pretreated for 1 hr followed by glutamate challenge measured after 24 hrs by propidium staining based flow cytometry; assay type: functional, cell-based; settings: time 25.0 hrs
Outline: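 SH-SY5Y cells (2.5 x 10⁵ cells/mL) pretreated 1 h with compound, then given glutamate 50 mM for 24 h. Cells fixed in 70% ethanol (30 min, 4 °C), held at -20 °C for at least 24 h, stained with propidium iodide. Flow cytometry on at least 1x10⁴ cells, cell-cycle phases and sub-G₀/G₁ fraction quantified. 4 independent experiments.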

[3] = organism: Rattus norvegicus; test: Inhibition of high voltage-activated calcium current in Wistar rat brain piriform cortex assessed as time required to inhibit barium current by whole cell patch clamp method; assay type: functional
Outline: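 Acutely dissociated P15-P22 Wistar rat piriform cortex neurons recorded whole-cell at holding -70 mV. 5 mM Ba²⁺ was the charge carrier, with a Cs methanesulfonate pipette. HVA currents evoked by step or ramp protocols from -60 mV. Compound applied by local perfusion (DMSO 0.02-0.67%). Peak I_Ba amplitude tracked over time, and concentration-response fitted with the sum of two Hill functions.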

[4] = system: SH-SY5Y; test: Neuroprotective activity against 6-OHDA-induced toxicity in human SH-SY5Y cells assessed as reduction in ROS production at 0.1 to 10 uM by DCFH-DA staining based assay; assay type: functional, cell-based; settings: dose 0.1-10 µM, TDE = time-dependent effect
Outline: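 SH-SY5Y cells loaded with DCFH-DA (5 μM, 30 min) and washed. Pretreated 1 h with compound (0.1-10 μM), then 6-OHDA 55 μM. Fluorescence (ex 485/em 535 nm) read at 1 h or 24 h and expressed as % inhibition of 6-OHDA-induced ROS. 4 independent experiments.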

[5] = system: SH-SY5Y; test: Neuroprotective activity against 6-OHDA-induced toxicity in human SH-SY5Y cells assessed as increase in cell viability at 10 uM pretreated for 1 hr followed by 6-OHDA challenge measured after 2 hrs by MTT assay; assay type: functional, cell-based; settings: time 3.0 hrs
Outline: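 SH-SY5Y cells attached 24 h, then pretreated 1 h with compound (0.1-10 μM) and challenged with 6-OHDA 55 μM for 2 h. 6-OHDA made fresh in nitrogen-gassed 5 μM ascorbic acid, and controls received medium with ascorbic acid. Viability by MTT. Mean ± SEM of 4 independent experiments run in triplicate or quadruplicate, ANOVA with Dunnett test.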

[6] = system: SH-SY5Y; test: Neuroprotective activity against glutamate-induced toxicity in human SH-SY5Y cells assessed as reduction in cell shrinkage at 10 uM pretreated for 1 hr followed by glutamate challenge measured after 24 hrs by phase-contrast light microscopic analysis; assay type: functional, cell-based; settings: time 25.0 hrs
Outline: (§1)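 SH-SY5Y cells attached 24 h, then pretreated 1 h with compound (0.1-10 μM) before glutamate 50 mM for 24 h. Viability by MTT. Morphology under phase-contrast microscope, scored by the USP 28 grade scale (0-4). Mean ± SEM of 4 independent experiments run in triplicate or quadruplicate, ANOVA with Dunnett test.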

[7] = system: SH-SY5Y; test: Neuroprotective activity against glutamate-induced toxicity in human SH-SY5Y cells assessed as cell viability at 10 uM pretreated for 1 hr followed by glutamate challenge measured after 24 hrs by MTT assay; assay type: functional; settings: time 25 hrs, read-out: Activity; outline: as §1
[8] = system: SH-SY5Y; test: Neuroprotective activity against glutamate-induced toxicity in human SH-SY5Y cells assessed as reduction in condensed and fragmented nuclei at 10 uM pretreated for 1 hr followed by glutamate challenge measured after 24 hrs by DAPI staining based assay (reference value: 16.9 +/- 1.5%); assay type: functional, cell-based; settings: time 25.0 hrs
Outline: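 Cells pretreated 1 h with compound (0.1-10 μM), then glutamate 50 mM for 24 h. DAPI staining; cells with condensed or fragmented nuclei scored as apoptotic, reported as percentage. Mean ± SEM of 4 independent experiments.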

[9] = organism: Rattus norvegicus; test: Inhibition of transient voltage-dependent sodium current in Wistar rat brain piriform cortex layer assessed as reduction in maximal current amplitude at 5 uM by whole cell patch clamp method; assay type: functional
[10] = organism: Rattus norvegicus; test: Inhibition of persistent voltage-dependent sodium current in Wistar rat brain piriform cortex layer at 15 uM by whole cell patch clamp method; assay type: functional
[11] = organism: Rattus norvegicus; test: Inhibition of transient voltage-dependent sodium current in Wistar rat brain piriform cortex layer assessed as negative shift of inactivation function at 15 uM by whole cell patch clamp method; assay type: functional
[12] = organism: Rattus norvegicus; test: Inhibition of persistent voltage-dependent sodium current in Wistar rat brain piriform cortex layer at 5 uM by whole cell patch clamp method; assay type: functional
[13] = organism: Rattus norvegicus; test: Inhibition of transient voltage-dependent sodium current in Wistar rat brain piriform cortex layer by whole cell patch clamp method; assay type: functional
[14] = organism: Rattus norvegicus; test: Inhibition of persistent voltage-dependent sodium current in Wistar rat brain piriform cortex layer at 50 uM by whole cell patch clamp method; assay type: functional
[15] = organism: Rattus norvegicus; test: Inhibition of transient voltage-dependent sodium current in Wistar rat brain piriform cortex layer assessed as reduction in maximal current amplitude at 15 uM by whole cell patch clamp method; assay type: functional

CCCN(CCC)/C(C)=N/C1=Nc2ccccc2CS1
Activity [1]: 20% | Activity [2]: Active | Time [3]: 128.2 ms | Activity [4]: Tde | Activity [5]: Active | Activity [6]: Active | viability at 10 µM [7]: 65% | Activity [8]: Active

CCN(CC)/C(C)=N/C1=Nc2ccccc2CS1
inhibition in vivo at 5 µM [9]: 26.4% | Activity [1]: 20% | Activity [2]: Active | inhibition in vivo at 15 µM [10]: 77% | Activity [4]: Tde | Activity [11]: 11.8 mV | inhibition in vivo at 5 µM [12]: 70.7% | inhibition [13]: Dose-Dependent Effect | Activity [5]: Active | Activity [6]: Active | inhibition in vivo at 50 µM [14]: 91.8% | inhibition in vivo at 15 µM [15]: 24.2% | viability at 10 µM [7]: 65% | Activity [8]: Active
